# Results gathered from unrelated publications.
# Each line is one published result; the experiments were not run side by side.
# Target: Receptor tyrosine-protein kinase erbB-3 (ERBB3, Homo sapiens, UniProt P21860)
SMILES,effect on,method,concentration,remaining binding [%]
Cc1cnn2ncc(-c3ccnc(N(C)C)n3)c2c1,binding,,1 µM,100
O=C(c1ccc(Nc2ncc(Cl)c(-c3ccc(Cl)s3)n2)cc1)N1CCC(N2CCCC2)CC1,binding,competition with immobilised ligand,1 µM,100
C[C@@H]1CCN(c2nccc(-c3cnn4ncccc34)n2)C1,binding,,1 µM,100
O=C1CCc2cc(Nc3cc(OC4CCOCC4)c([N+](=O)[O-])cc3Cl)ccc2N1,cell-free assay,competition with immobilised ligand,1 µM,98
c1cncc(-c2cccc(Nc3nccc(NC4CCCCC4)n3)c2)c1,binding,competition with immobilised ligand,10 µM,84
c1cnn2ncc(-c3ccnc(N4CCC45COC5)n3)c2c1,binding,,1 µM,86
CNC(=O)[C@@H]1CC[C@@H](n2c(-c3ccc4cnccc4c3)nc3ccc(C(=O)NCc4cccc(C(N)=O)c4)cc32)C1,binding,competition with immobilised ligand,1 µM,100
O=C(c1ccc(Nc2nccc(-c3cc4ccccc4s3)n2)cc1)N1CCC(N2CCCC2)CC1,binding,competition with immobilised ligand,1 µM,100
CN(c1nccc(-c2cnn3ncccc23)n1)C1CC1,binding,,1 µM,100
Cc1c(C(=O)O)cc(-c2ccc(C3CCNCC3)cc2)c2ccc(-c3ccc(C(F)(F)F)cc3)cc12,binding,competition with immobilised ligand,1 µM,86
N[C@H]1CCN(c2nccc(-c3cnn4ncccc34)n2)C1,binding,,1 µM,97
FC(F)(F)Oc1cccc(-c2cnc3ccc(-c4ccncc4)nn23)c1,cell-free assay,competition with immobilised ligand,5 µM,19
C[C@H](NC(=O)c1cnc2n1[C@](C)(Cc1ccc(C#N)cc1)C(=O)N2c1cc(Cl)c(F)c(Cl)c1)C(=O)NC1(c2ccccn2)CC1,cell-free assay,competition with immobilised ligand,1 µM,100
F[C@@H]1CCN(c2nccc(-c3cnn4ncccc34)n2)C1,binding,,1 µM,100
CC(=O)N1CCC(c2ccc(C(=O)NC(=N)N)cc2C(F)(F)F)CC1,cell-free assay,competition with immobilised ligand,1 µM,98
CN(C)c1ncc(F)c(-c2cnn3ncccc23)n1,binding,,1 µM,100
O=C(c1ccc(Nc2ncc(Cl)c(-c3cc4ccccc4s3)n2)cc1)N1CCC(N2CCCC2)CC1,binding,competition with immobilised ligand,1 µM,81
COc1ccc2c(c1)O[C@H](c1ccc(OC)c(OC)c1)C[C@@H]2NC(=O)C1(c2ccc3c(c2)OC(F)(F)O3)CC1,cell-free assay,competition with immobilised ligand,1 µM,92
O=C(Nc1c[nH]nc1C(=O)NC1CCNCC1)c1cc(F)cc(F)c1,binding,competition with immobilised ligand,1 µM,86
Nc1ncc2c(n1)-c1c([nH]c3ccc(C#CC4CC4)cc13)CCCC2,binding,competition with immobilised ligand,1 µM,100
C=CC(=O)N1CCC(C(=O)NCC(=O)N2CCN(c3nc(-c4cnc(N)nc4C(F)F)nc(N4CCOCC4)n3)CC2)CC1,binding,competition with immobilised ligand,1 µM,84
CCOC(=O)c1cc2cc(-c3cc(C(=O)NCc4ccc(C(=O)O)cc4)nn3C)ccc2[nH]1,cell-free assay,competition with immobilised ligand,0.1 µM,81
